MBD2 inh = inhibitors of human MBD2 binding to methylated oligonucleotide | Q9UBB5 | TR-FRET | inhibition, % at 4.4 µM | actives 0.31% (n = 370,000) | AID 686964; in the data active = inhibition above about 13%
Target sequence (Q9UBB5 whole entry, looked up): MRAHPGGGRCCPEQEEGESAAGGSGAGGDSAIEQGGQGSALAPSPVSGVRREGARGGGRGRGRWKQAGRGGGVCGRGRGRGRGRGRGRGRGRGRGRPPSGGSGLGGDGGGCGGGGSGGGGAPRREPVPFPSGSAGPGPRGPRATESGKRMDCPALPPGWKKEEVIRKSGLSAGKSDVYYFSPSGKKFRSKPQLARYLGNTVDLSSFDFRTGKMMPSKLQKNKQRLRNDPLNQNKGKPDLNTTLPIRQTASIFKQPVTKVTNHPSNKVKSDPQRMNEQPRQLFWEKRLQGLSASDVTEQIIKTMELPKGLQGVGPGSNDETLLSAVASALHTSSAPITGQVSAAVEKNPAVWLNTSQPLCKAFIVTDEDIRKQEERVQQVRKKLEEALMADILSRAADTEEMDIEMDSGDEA
UHRF1 MBD2 ctr = human UHRF1 methylated DNA binding inhibitors; Q96T88; UHRF1 binding to methylated oligo, TR-FRET; inhibition, % at 4.4 µM; actives 0.75% (n = 370,000); AID 687016; in the data active = inhibition above about 21%;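 note: UHRF1 SRA domain binding a hemimethylated CpG hairpin DNA probe; 0% = median of test compound wells and 100% = reference inhibitor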
SIAE primary = blocks human sialic acid acetylesterase | Q9HAT2 | SIAE FP-Rh probe binding, fluorescence polarization | inhibition, % at 9.66 µM | actives 0.69% (n = 370,000);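 active = inhibition above a cutoff: mean of compounds within the control limits plus 3 SD of those, cut at about 17% in these data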;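 note: 0% = plate median of compound wells and 100% = probe without SIAE protein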
LEDGF integ inh = blocks HIV-1 LEDGF/p75-dependent DNA integration; TR-FRET IN-LEDGF/p75 DNA integration, Eu/Cy5; inhibition, % at 3.7 µM; actives 0.64% (n = 370,000);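 active = inhibition above the screen-wide mean plus 3 SD, cut at about 13% in these data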;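 note: signal is the Cy5 over europium emission ratio at 671 and 618 nm; 0% = plate median of compound wells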
TDP2 absorb = blocks human TDP2 phosphodiesterase activity. recombinant TDP2, T5PNP hydrolysis, p-nitrophenol absorbance 415 nm. O95551. AID 720702. actives 0.34% (n = 370,000). inhibition, % at 12.8 µM;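 active = inhibition above the mean of all tested compounds plus 3 SD, set per campaign, cut at about 25% in these data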;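 note: 0% = DMSO with enzyme and 100% = buffer with substrate but no TDP2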
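Test system: human TDP2 enzyme; Input: 120 nM TDP2 per well; Buffer or medium: Mg2+-containing Tris-HCl buffer, pH 7.5; Reagent: 5 mM T5PNP; Dosing: 12.8 µM single point, 1% DMSO; Incubation: reaction 2 h, 37 °C; Detection: p-Nitrophenol epi absorbance; Read-out: % inhibition relative to enzyme-containing and enzyme-free wells; Replicates: single well per compound.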
PRMT1 inh = inhibitors of human PRMT1; Q99873; recombinant PRMT1, activity-based probe fluorescence polarization; inhibition, % at 2.79 µM; actives 1.3% (n = 370,000);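 active = inhibition above about 21% made by adding two undisclosed values, limit read from the data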
IN multimer up = HIV-1 integrase multimerization activation, counter-screen. shares compounds with LEDGF integ inh. TR-FRET HIV-1 integrase multimerization, biochemical. activation, % at 7.7 µM. actives 17% (n = 2,000); in the data active = activation above about 8.9%
TR-FRET interf = optically interferes with TR-FRET readout in LEDGF counter-screen. shares compounds with LEDGF integ inh. TR-FRET optical interference counterscreen, HIV-1 IN multimerization. inhibition, % at 7.7 µM. 2,000 tested, under 10 active. AID 1053135;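 active = inhibition above the mean over all tested compounds plus 3 SD, which no compound reached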;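 note: 0% = integrase with antibodies and DMSO and 100% = antibodies without integrase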
IN-LEDGF confirm = confirmation of HIV-1 LEDGF/p75-dependent integration inhibitors; shares compounds with LEDGF integ inh; TR-FRET LEDGF/p75-dependent HIV-1 integration, biochemical; inhibition, % at 3.7 µM; actives 36% (n = 2,000); in the data active = inhibition above about 14%
Numbers without * were called inactive; ! = not active in a repeat. Most compounds without a hit are left out; they make up all but 3.3% or so of the library.

CC(C)N=c1scc(-c2ccco2)n1/N=C/c1ccc(O)c(O)c1 was read as MBD2 inh -2.0, UHRF1 MBD2 ctr 1.3, SIAE primary -5.8, LEDGF integ inh -4.2, TDP2 absorb -9.3 and PRMT1 inh 7.6.
CCC(=O)Nc1nc2ccccc2n1CCN1CCOCC1 was read as MBD2 inh -0.9, UHRF1 MBD2 ctr 3.0, SIAE primary -1.3, LEDGF integ inh -4.7, TDP2 absorb -7.3 and PRMT1 inh -1.6.
Screening Nc1cc2cccnc2cc1Cl returned MBD2 inh -3.5, UHRF1 MBD2 ctr 7.2, SIAE primary -3.4, LEDGF integ inh 17.6*, TDP2 absorb 8.6, PRMT1 inh 12.6, IN multimer up 4.6, TR-FRET interf -16.4 and IN-LEDGF confirm 26.8*.
CNCc1ccccc1Sc1ccc(O)c(O)c1 was read as MBD2 inh 12.1, UHRF1 MBD2 ctr 17.0, SIAE primary 10.3, LEDGF integ inh 14.5*, TDP2 absorb -1.3, PRMT1 inh 65.7*, IN multimer up 2.6, TR-FRET interf -13.3 and IN-LEDGF confirm 10.4.
`O=C(O)CSc1nnc(C2CC2)n1-c1ccccc1` gave MBD2 inh -4.4, UHRF1 MBD2 ctr -2.8, SIAE primary 1.0, LEDGF integ inh 2.4, TDP2 absorb -6.8 and PRMT1 inh -2.4.
For COC(=O)[C@]12C[C@H](CC(=O)NCc3ccc(OC)c(OC)c3)C(=O)N(Cc3ccco3)C1=C[C@H](C(C)(C)C)O[C@@H]2C the results were MBD2 inh 2.9, UHRF1 MBD2 ctr -1.7, SIAE primary 3.4, LEDGF integ inh -1.2, TDP2 absorb 1.1 and PRMT1 inh 1.7.
For Cc1ccc(S(=O)(=O)c2cc(Nc3ccccc3)ccc2O)cc1 the results were MBD2 inh -1.4, UHRF1 MBD2 ctr -2.7, SIAE primary 12.6, LEDGF integ inh -2.6, TDP2 absorb 1.5 and PRMT1 inh 10.0.
`O=C(NC(=S)Nc1cccc([N+](=O)[O-])c1)C1CCCC1` gave MBD2 inh -4.6, UHRF1 MBD2 ctr -3.6, SIAE primary 0.6, LEDGF integ inh 88.2*, TDP2 absorb 13.9, PRMT1 inh 3.8, IN multimer up -2.4, TR-FRET interf 12.3 and IN-LEDGF confirm 3.5.
COc1ccc(NC(=S)N(CCCN2CCCCC2)Cc2cccs2)cc1 was read as MBD2 inh 0.2, UHRF1 MBD2 ctr -4.0, SIAE primary 0.1, LEDGF integ inh 86.8*, TDP2 absorb -1.4, PRMT1 inh -4.0, IN multimer up 0.4, TR-FRET interf -1.8 and IN-LEDGF confirm -6.1.
O=C(/C=C/c1ccc(Cl)c(Cl)c1)NC1=NCCS1 was read as MBD2 inh 8.9, UHRF1 MBD2 ctr 4.6, SIAE primary -15.9, LEDGF integ inh 28.5*, TDP2 absorb -5.6, PRMT1 inh 11.3, IN multimer up 0.7, TR-FRET interf -3.4 and IN-LEDGF confirm 6.3.

Source: PubChem
